# The full list was thinned out, with hits kept by preference.
# PTEN del growth: PTEN-deleted cell growth suppression; 140,000 compounds, 1.2% hits; viability, % at 10 µM; AID 827; HCT116 PTEN-null viability, CellTiter-Glo, 60 h; hits give low values;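 active = viability at or below a set limit, 4 SD under the median of all tested compounds, cut at about 3.7% in these data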;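 also: PTEN knockout HCT116 line with beta catenin targeted HCT116 as companion control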
# Lung fibro prol: blocks proliferation of human lung fibroblasts. viability, % at 10 µM. LL 47 human lung fibroblast viability, ATP luminescence; hits give low values. 85,000 compounds, 1.1% hits;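 active = viability at or below 50% in the single dose screen; inactive = viability above 50%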;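 also: compound exposure lasted 72 h before the ATP readout; 100% = median luminescence of untreated cell-only wells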
#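 Material: human lung fibroblast line LL 47, low passage; Evaluation: viability percentage against median untreated-cell control; Buffer or medium: 15% FBS in IMEM; Incubation: 72 h compound exposure at 37 °C after overnight plating; Dosing: 0.1% DMSO in all compound wells; Measured by: CellTiter-Glo luminescence.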
# bCat KO growth: beta-catenin-lacking colon tumor cell growth suppression. 140,000 compounds, 1.5% hits. AID 818. viability, % at 10 µM. HCT116 beta-catenin knockout viability, CellTiter-Glo, 60 h; hits give low values;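 active = viability at or under a set limit, the compound median less 4 SD, cut at about 6% in these data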;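 also: 0% = Hyamine 1622 control at 20 µM and 100% = untreated cell control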
# H69AR inhibit: growth inhibitors of human H69AR lung tumor cells; H69AR lung tumor viability, ATP luminescence, 72 h; hits give low values; viability, % at 10 µM; 85,000 compounds, 6% hits;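 active = viability at or below 40%; inactive = viability above 40%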;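 also: multidrug resistant small cell line overexpressing MRP-1 efflux transporter; 100% = mean luminescence of untreated control wells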
# HUVEC prolif 384: inhibitors of human endothelial cell proliferation | HUVEC proliferation, CellTiter-Glo luminescence, 72 h; hits give low values | viability, % at 10 µM (by protocol) | 86,000 compounds, 1.1% hits;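 active = viability at or below 30%; inactive = viability above 30%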;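 also: 100% = median luminescence of DMSO-only cell control wells on each plate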
# * hit, by the source's call; . = no result given.
SMILES,PTEN del growth,Lung fibro prol,bCat KO growth,H69AR inhibit,HUVEC prolif 384
CCOc1cc(S(=O)(=O)N2CCC(Cc3ccccc3)CC2)c(OCC)cc1-n1cnnn1,88.5,98.1,91.6,83.5,91.6
COc1ccc(C(=O)CCN2CCCCCC2)cc1,1.3*,.,1.2*,.,.
O=C(CSc1nnc(-c2cccs2)n1-c1ccccc1)c1ccc2c(c1)OCCO2,.,77.1,.,16.8*,33.8
COc1ccc(Nc2oc(COc3ccc(Cl)cc3)nc2C#N)cc1,36.9,101.9,14.4,70.7,78.8
CCOC(=O)c1ccc(NC(=O)CSc2nnc(-c3cccs3)n2CC)cc1,109.8,91.8,96.9,90.8,74.8
CC(C)(C)/C(O)=C/c1nc2ccccc2[nH]c1=O,100.5,.,93.7,.,.
O=C(CSc1nnc(-c2cccs2)o1)Nc1cccc(S(=O)(=O)N2CCCCC2)c1,95.6,.,94.2,.,.
Cc1nnc(NC(=O)CSc2nc(C(C)C)nc3ccccc23)s1,37.0,.,57.3,.,.
Nc1c(C(=O)Nc2ccc(S(=O)(=O)N3CCCC3)cc2)sc2nc3cc4c(cc3cc12)CCC4,1.5*,.,5.8*,.,.
CC(C)C(=O)Nc1ccc(S(=O)(=O)Nc2nccc(/C=C/c3ccccc3)n2)cc1,103.3,.,92.7,.,.
O=C(N/N=C\c1c(O)ccc2ccccc12)c1ccc(Cn2cccn2)o1,5.3,.,5.6*,.,.
O=c1c2ccccc2nnn1CSc1nnc(COc2ccc(Cl)cc2)n1Cc1ccco1,64.5,85.7,91.0,70.7,75.7
CCCCC(=O)Nc1ccc(C)c(O)c1,84.8,.,96.2,.,.
O=C(NCc1ccc(Cl)cc1Cl)C1CCN(S(=O)(=O)c2ccc3c(c2)OCCCO3)CC1,84.5,.,88.7,.,.
CCN(CC)C(=O)CSc1nc(N)c2c3c(sc2n1)CC(C)CC3 (stereo not drawn),85.2,96.8,78.0,37.2*,89.1
CCOC(=O)CSC1=C(C#N)C(c2ccc(C)s2)CC(=O)N1 (stereo not drawn),16.3,57.2,13.5,35.3*,50.6
NC(N)=N/N=C/c1ccc(OCc2ccc(Cl)cc2)cc1,1.5*,.,1.5*,.,.
O=c1c2c3nc4ccccc4nc3n(/N=C/c3ccco3)c2ncn1CCC1=CCCCC1,.,96.7,.,73.8,28.7*
Cc1c(C(=O)NCc2cccs2)oc2ccc(S(=O)(=O)N3CCOCC3)cc12,109.8,92.0,102.6,77.4,80.0
C#CCOCCOCCOCCNc1nc(N2CCN(C(=O)[C@H](Cc3ccc(O)cc3)n3cc(CCO)nn3)CC2)nc(N2CCN(C(=O)[C@H](Cc3ccc(O)cc3)n3cc(CCO)nn3)CC2)n1,93.6,.,94.9,.,.
Cc1oc(-c2cccc(Cl)c2)nc1CN1CCC(C(=O)NCc2ccco2)CC1,93.3,101.8,97.3,83.1,82.6
CCn1c(SCC(=O)NC(=O)NCc2ccco2)nc2sc(C)c(C)c2c1=O,96.3,.,88.1,.,.
CCOc1ccc2nc(NC(=O)CSc3nc4c(c(=O)n(C)c(=O)n4C)n3C(C)C)sc2c1,55.6,100.5,59.8,30.1*,8.9*
CCc1ccccc1NC(=O)CSc1nc2n[nH]c(C)c2c(=N)n1-c1cccc(OC)c1,64.8,87.2,63.3,60.4,81.8
Cn1c(=O)c2c3c(sc2n2c(SCc4ccccc4)nnc12)CCCC3,83.4,.,86.0,.,.
SMILES,PTEN del growth,Lung fibro prol,bCat KO growth,H69AR inhibit,HUVEC prolif 384
O=C(c1ccccc1)c1c2c(cc3sc4ccccc4[n+]13)-c1cccc3cccc-2c13,2.3*,.,2.1*,.,.
N=c1n(CCN2CCOCC2)c2ccccc2n1CC(=O)c1ccc(Cl)c(Cl)c1,66.5,81.9,62.8,0.9*,69.8
c1ccc2c(c1)[nH]c1c(NCC3CCCO3)ncnc12 (stereo not drawn),79.7,93.0,72.1,70.1,86.8
c1ccc(CN2CCN(C3=Nc4cccc5cccc3c45)CC2)cc1,13.0,89.2,13.9,35.1*,37.0
O=C(O)c1ccc(NS(=O)(=O)c2cc(Cl)ccc2Cl)cc1,85.8,92.8,93.8,103.3,81.0
CNC(=O)/C=C1\NC(C)(C)Cc2c1ccc1ccccc21,55.9,89.5,54.5,22.7*,80.2
CC(C)N(c1ccccc1)c1ccc(NC(=O)COC(=O)CCN2C(=O)c3cccc([N+](=O)[O-])c3C2=O)cc1,79.5,.,77.2,.,.
COc1ccc(S(=O)(=O)Nc2cc(Sc3ncn[nH]3)c(O)c3ccccc23)cc1,2.5*,.,1.7*,.,.
COC(=O)CSc1nc(N)c2c3c(sc2n1)CCCC3,96.7,95.9,103.1,106.1,85.8
COCCN(C(=O)Cc1cccs1)C(C(=O)NCc1ccc(OC)cc1)c1ccc(C)cc1 (stereo not drawn),76.7,.,71.7,.,.
Cc1csc2c(=O)n3c(nc12)CCCCC3,100.0,97.4,99.0,100.3,99.2
COc1ccccc1N1CCN(c2cc(=O)n(Cc3ccc(F)cc3)c(=O)[nH]2)CC1,34.1,60.9,36.0,29.7*,58.6
COc1ccc(-c2nc(Cn3c(SCc4ccc(C)cc4)nc4ccncc43)c(C)o2)cc1OC,74.9,92.6,70.9,18.7*,73.2

# Source: PubChem (SRMLSC)
